Results on 24 molecules are retold here after ChEMBL document CHEMBL1152523, “3-Substituted phenylalanines as selective AMPA- and kainate receptor ligands” (Bioorg Med Chem, 2009).

Each structure is given as a SMILES string. Activity calls are given as the source filed them. No cut-off for these calls is given here.

The target of assay [1] is T1, Glutamate receptor ionotropic, kainate 1 (Rattus norvegicus, UniProt P22756). Briefly: Displacement of [3H]SYM2081 from rat recombinant iGluR5-1b expressed in baculovirus-infected insect Sf9 cells. The gist of the method: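 Recombinant rat iGluR5(Q)1b expressed in Sf9 insect cells via baculoviral infection; competition binding against [3H]-SYM 2081 radioligand. Values from three independent experiments, expressed as mean ± SEM.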
T1 sequence (P22756 whole entry): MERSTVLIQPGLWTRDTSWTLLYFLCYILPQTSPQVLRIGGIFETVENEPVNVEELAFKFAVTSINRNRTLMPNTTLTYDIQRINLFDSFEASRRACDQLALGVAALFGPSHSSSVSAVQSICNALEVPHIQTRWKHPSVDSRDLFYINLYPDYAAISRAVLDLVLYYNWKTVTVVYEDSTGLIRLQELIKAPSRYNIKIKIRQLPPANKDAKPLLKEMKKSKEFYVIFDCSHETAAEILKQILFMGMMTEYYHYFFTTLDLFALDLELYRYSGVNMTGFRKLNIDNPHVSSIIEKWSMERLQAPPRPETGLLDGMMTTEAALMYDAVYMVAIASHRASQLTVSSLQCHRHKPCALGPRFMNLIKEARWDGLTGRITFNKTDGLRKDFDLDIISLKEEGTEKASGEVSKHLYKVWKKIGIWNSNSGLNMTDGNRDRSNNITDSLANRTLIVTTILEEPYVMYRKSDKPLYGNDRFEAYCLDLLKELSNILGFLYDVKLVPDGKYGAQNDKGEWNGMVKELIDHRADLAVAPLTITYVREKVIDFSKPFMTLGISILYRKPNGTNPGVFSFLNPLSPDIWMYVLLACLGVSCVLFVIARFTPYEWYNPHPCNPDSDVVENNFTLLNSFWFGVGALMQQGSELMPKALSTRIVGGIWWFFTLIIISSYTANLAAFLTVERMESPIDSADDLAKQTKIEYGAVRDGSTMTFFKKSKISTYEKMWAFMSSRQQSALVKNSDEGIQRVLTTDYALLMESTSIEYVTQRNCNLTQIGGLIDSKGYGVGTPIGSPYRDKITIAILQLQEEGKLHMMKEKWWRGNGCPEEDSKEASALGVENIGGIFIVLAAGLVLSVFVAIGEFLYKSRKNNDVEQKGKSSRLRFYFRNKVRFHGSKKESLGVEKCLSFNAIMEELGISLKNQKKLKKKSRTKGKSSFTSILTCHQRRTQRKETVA
(In general: In a radioligand displacement assay an active substance lowers the binding of a labelled ligand.)

The target of assay [2] is Glutamate receptor ionotropic, kainate 2 (Rattus norvegicus) (UniProt P42260). Briefly: Displacement of [3H]SYM2081 from rat recombinant iGluR6 expressed in baculovirus-infected insect Sf9 cells. The gist of the method:
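Recombinant rat iGluR6(V,C,R) expressed in baculovirus-infected Sf9 insect cells. Competition binding against [3H]-SYM 2081 radioligand. Three independent experiments, mean ± SEM.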

The target of assay [3] is Glutamate NMDA receptor (Rattus norvegicus) (UniProt P35439+Q00959+Q00960+Q00961+Q62645+Q8VHN2+Q9R1M7). Briefly: Displacement of [3H]CGP39653 from NMDA receptor in rat cortical membrane. It counts as cell membranes. The essentials:
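Rat brain membranes prepared per Ransom and Stec. Binding at the NMDA site measured with 2 nM [3H]CGP 39653. Three independent experiments, mean ± SEM.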

Assay [4] is described as follows: Displacement of [3H]AMPA from AMPA receptor in rat cortical membrane. It counts as cell membranes. The essentials: (§1)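 Native rat brain membranes prepared per Ransom and Stec. Competition binding with 5 nM [3H]AMPA or 5 nM [3H]KA. Three independent experiments, mean ± SEM.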
Assay [5] is filed under the species Rattus norvegicus. Briefly: Displacement of [3H]kainic acid from kainate receptor in rat cortical membrane. It counts as cell membranes. The essentials:
as §1

Assay [6] concerns the target Glutamate receptor 2 (Rattus norvegicus, UniProt P19491). Briefly: Displacement of [3H]AMPA from wild type rat GluR2 S1S2 ligand binding core.
For assay [7], the target named is T1, Glutamate receptor ionotropic, kainate 1. Briefly: Displacement of [3H]S-glutamate from rat GluR5 S1S2 ligand binding core expressed in Escherichia coli (DE3).

Chain of Glutamate receptor ionotropic, kainate 2 (Rattus norvegicus) (P42260 whole entry): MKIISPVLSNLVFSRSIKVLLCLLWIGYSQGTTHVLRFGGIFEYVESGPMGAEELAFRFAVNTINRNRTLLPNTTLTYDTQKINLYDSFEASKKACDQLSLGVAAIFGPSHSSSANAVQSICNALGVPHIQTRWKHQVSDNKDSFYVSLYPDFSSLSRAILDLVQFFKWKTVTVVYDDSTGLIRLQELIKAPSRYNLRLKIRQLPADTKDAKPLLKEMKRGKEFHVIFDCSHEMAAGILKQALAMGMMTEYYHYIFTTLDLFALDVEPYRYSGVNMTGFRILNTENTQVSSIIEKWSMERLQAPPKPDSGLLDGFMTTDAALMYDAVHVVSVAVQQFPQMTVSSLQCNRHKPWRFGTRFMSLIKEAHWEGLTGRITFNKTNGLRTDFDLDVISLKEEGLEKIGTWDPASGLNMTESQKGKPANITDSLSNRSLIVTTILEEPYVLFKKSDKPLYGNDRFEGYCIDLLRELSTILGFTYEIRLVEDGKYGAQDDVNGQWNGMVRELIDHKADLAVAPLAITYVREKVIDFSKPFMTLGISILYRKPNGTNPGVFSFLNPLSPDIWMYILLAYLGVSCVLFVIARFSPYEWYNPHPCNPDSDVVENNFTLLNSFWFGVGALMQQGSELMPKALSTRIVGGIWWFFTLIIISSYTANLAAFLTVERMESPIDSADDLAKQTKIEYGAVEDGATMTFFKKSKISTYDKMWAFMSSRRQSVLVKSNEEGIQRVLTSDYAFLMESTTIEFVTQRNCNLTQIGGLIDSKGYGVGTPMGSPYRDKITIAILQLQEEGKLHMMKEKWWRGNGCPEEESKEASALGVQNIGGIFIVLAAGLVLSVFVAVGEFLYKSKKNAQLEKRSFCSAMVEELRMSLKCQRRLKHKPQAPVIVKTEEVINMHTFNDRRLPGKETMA
Chain of Glutamate receptor 2 (P19491 whole entry): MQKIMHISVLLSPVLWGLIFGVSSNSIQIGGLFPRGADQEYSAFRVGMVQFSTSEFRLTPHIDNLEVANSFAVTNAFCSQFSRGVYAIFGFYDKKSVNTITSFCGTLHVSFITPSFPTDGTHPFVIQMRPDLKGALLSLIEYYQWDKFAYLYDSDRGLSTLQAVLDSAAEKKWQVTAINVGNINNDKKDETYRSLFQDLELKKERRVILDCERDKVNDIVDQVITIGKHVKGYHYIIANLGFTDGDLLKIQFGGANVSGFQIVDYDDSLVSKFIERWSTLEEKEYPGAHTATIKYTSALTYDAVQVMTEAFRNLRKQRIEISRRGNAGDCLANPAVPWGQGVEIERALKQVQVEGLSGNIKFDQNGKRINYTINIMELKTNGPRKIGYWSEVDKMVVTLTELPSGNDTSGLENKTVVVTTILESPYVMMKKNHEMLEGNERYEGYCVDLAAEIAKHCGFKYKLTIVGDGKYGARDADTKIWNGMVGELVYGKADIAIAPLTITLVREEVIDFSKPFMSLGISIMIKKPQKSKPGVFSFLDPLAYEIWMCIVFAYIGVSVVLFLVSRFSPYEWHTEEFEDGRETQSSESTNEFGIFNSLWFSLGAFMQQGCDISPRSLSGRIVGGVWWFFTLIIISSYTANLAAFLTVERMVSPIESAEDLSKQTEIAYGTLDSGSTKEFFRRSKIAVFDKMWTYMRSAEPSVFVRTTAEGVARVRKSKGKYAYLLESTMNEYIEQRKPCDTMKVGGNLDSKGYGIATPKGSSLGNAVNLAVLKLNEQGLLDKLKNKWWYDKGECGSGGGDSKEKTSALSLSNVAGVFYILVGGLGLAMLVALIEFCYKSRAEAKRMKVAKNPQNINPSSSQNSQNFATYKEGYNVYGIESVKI

Usually Ki stands for the dissociation constant of the complex between target and ligand, obtained from inhibition or displacement. What is called IC50 is the concentration that inhibits the measured activity by half. Read a high IC50 as lower potency. As for `NC(Cc1cc(Cl)c(Cl)c(-c2ccccc2C(=O)O)c1)C(=O)O` (racemic), the Ki in assay [1] is above 100 µM. In addition, the result in assay [2], in assay [3] and in assay [5] was inactive. Also, in assay [4], the IC50 was above 100 µM.
Regarding `NC(Cc1cc(Cl)c(Cl)c(-c2cccc(C(=O)O)c2)c1)C(=O)O` (racemic), in assay [1], the Ki came out at 2.8 µM. Further, the result in assay [2], in assay [3] and in assay [5] was inactive. In assay [4], this molecule registered an IC50 above 100 µM.
`N[C@@H](Cc1cccc(-c2cccc(C(=O)O)c2)c1)C(=O)O`: the inhibition constant (Ki) in assay [1] turned out to be 4.08 µM. The outcome in assay [2], in assay [3] and in assay [5] was inactive.
Regarding `NC(Cc1cccc(Cc2cccc(C(=O)O)c2)c1)C(=O)O` (racemic), in assay [1], the Ki came to 50 µM. Further, the outcome in assay [2], in assay [3] and in assay [5] was inactive. This molecule came in with an IC50 in assay [4] above 100 µM.
Take `NC(Cc1cc(Cl)c(Cl)c(-c2cccc(-c3nnn[nH]3)c2)c1)C(=O)O` (racemic): in assay [1], the Ki is at least 100 µM. Also, the outcome in assay [2], in assay [3] and in assay [5] was inactive. Also, the IC50 in assay [4] was above 100 µM.
As for `NC(Cc1cccc(-c2cccc(C(=O)O)c2)c1)C(=O)O` (racemic), the Ki in assay [1] was determined as 7.9 µM. For the same molecule, the result in assay [2], in assay [3] and in assay [5] was inactive. The molecule also yielded an IC50 in assay [4] above 100 µM.
Take `NC(Cc1cccc(Cc2ccccc2C(=O)O)c1)C(=O)O` (racemic): in assay [1], the Ki was at least 100 µM. Besides, the outcome in assay [2], in assay [3] and in assay [5] was inactive. Moreover, the IC50 in assay [4] is above 100 µM.
Regarding `NC(Cc1cccc(-c2ccccc2C(=O)O)c1)C(=O)O` (racemic), in assay [1], the Ki was above 100 µM. For the same molecule, the result in assay [2], in assay [3] and in assay [5] was inactive. Further, in assay [4], the IC50 is above 100 µM.
For the molecule `N[C@H](Cc1cccc(-c2cccc(C(=O)O)c2)c1)C(=O)O`, in assay [1], the inhibitory constant (Ki) is above 1000 µM. The outcome in assay [2], in assay [3] and in assay [5] was inactive.
For `NC(Cc1cccc(-c2ccc(C(=O)O)cc2)c1)C(=O)O` (racemic), the Ki in assay [1] is above 100 µM. The result in assay [2], in assay [3] and in assay [5] was inactive. Moreover, the IC50 in assay [4] came out at 41 µM.
Turning to `NC(Cc1cccc(Cc2ccc(C(=O)O)cc2)c1)C(=O)O` (racemic), in assay [1], the Ki is at least 100 µM. The result in assay [2], in assay [3] and in assay [5] was inactive. Also, the IC50 in assay [4] was above 100 µM.
As usually defined, the Kd is the concentration at which binding is half-saturated. For `N[C@@H](Cn1ccc(=O)n(Cc2ccccc2C(=O)O)c1=O)C(=O)O`, the result in assay [2], in assay [3] and in assay [5] was inactive. In addition, the Kd in assay [6] was found to be 146 µM; in assay [7] it was 3.94 µM.
Consider `NC(Cc1cc(Cl)c(Cl)c(-c2cccc(O)c2)c1)C(=O)O` (racemic), for which the Ki in assay [1] is above 100 µM. The result in assay [2], in assay [3] and in assay [5] was inactive. The IC50 in assay [4] was determined as 4.6 µM.
Consider `NC(Cc1cc(Cl)c(Cl)c(-c2ccc(C(=O)O)cc2)c1)C(=O)O` (racemic), for which the Ki in assay [1] was above 100 µM. Moreover, the result in assay [2], in assay [3] and in assay [5] was inactive. The molecule also showed an IC50 in assay [4] of 42 µM.
In the case of `NC(Cc1cccc(-c2ccc(CC(=O)O)cc2)c1)C(=O)O` (stereo not drawn), the inhibition constant Ki in assay [1] is above 100 µM. Besides, the result in assay [2], in assay [3] and in assay [5] was inactive. Also, the IC50 in assay [4] was above 100 µM.
As for `NC(Cc1cc(Cl)c(Cl)c(-c2ccc(-c3nnn[nH]3)cc2)c1)C(=O)O` (racemic), the Ki in assay [1] is above 100 µM. The outcome in assay [2], in assay [3] and in assay [5] was inactive. Moreover, the IC50 in assay [4] was above 100 µM.
For `NC(Cc1cc(Cl)c(Cl)c(-c2cccc([N+](=O)[O-])c2)c1)C(=O)O` (racemic), in assay [1], the Ki is above 100 µM. For the same molecule, the outcome in assay [2], in assay [3] and in assay [5] was inactive. In assay [4], this molecule yielded a half-inhibitory concentration (IC50) above 100 µM.
`NC(Cc1cc(Cl)c(Cl)c(-c2ccccc2O)c1)C(=O)O` (racemic): the Ki in assay [1] was above 100 µM. Further, the result in assay [2], in assay [3] and in assay [5] was inactive. The IC50 in assay [4] is 85 µM.
Regarding `CC(C)(C)c1onc(OCP(=O)(O)O)c1C[C@H](N)C(=O)O`, the Ki in assay [1] is 2.9 µM. In addition, the result in assay [2], in assay [3] and in assay [5] was inactive. For the same molecule, the IC50 in assay [4] was 16 µM.
As to `NC(Cc1cc(Cl)c(Cl)c(-c2ccc(O)cc2)c1)C(=O)O` (racemic), the inhibitory constant (Ki) in assay [1] is above 100 µM. In addition, the result in assay [2], in assay [3] and in assay [5] was inactive. The same molecule gave an IC50 in assay [4] of 33 µM.
As for `NC(Cc1cc(Cl)c(Cl)c(-c2ccccc2-c2nnn[nH]2)c1)C(=O)O` (racemic), the Ki in assay [1] was above 100 µM. The outcome in assay [2], in assay [3] and in assay [5] was inactive. The same molecule yielded a 50% inhibitory concentration (IC50) in assay [4] above 100 µM.
Consider `NC(Cc1cc(Cl)c(Cl)c(-c2ccc([N+](=O)[O-])cc2)c1)C(=O)O` (racemic), for which the Ki in assay [1] was above 100 µM. The outcome in assay [2], in assay [3] and in assay [5] was inactive. The IC50 in assay [4] is above 100 µM.
On to `NC(Cc1cc(Cl)c(Cl)c(-c2ccc(C(=O)O)s2)c1)C(=O)O` (racemic), for which, in assay [1], the Ki is at least 100 µM. Further, the outcome in assay [2], in assay [3] and in assay [5] was inactive. In addition, in assay [4], the IC50 was found to be 61 µM.
Regarding `NC(Cc1cccc(-c2cccc(CC(=O)O)c2)c1)C(=O)O` (racemic), the Ki in assay [1] was at least 100 µM. For the same molecule, the result in assay [2], in assay [3] and in assay [5] was inactive. The molecule further yielded an IC50 in assay [4] above 100 µM.
